# Compounds with a hit are over-represented: about 1.3% of the library has one in this group of screens.
# HKDC1 inh: HKDC1 hexokinase inhibitors, primary screen, biochemical, fluorescence, uHTS; Q2TB90; AID 493160, 2011; inhibition, % at 20 µM; recombinant HKDC1, G6PDH/diaphorase resazurin coupled fluorescence; 340,000 tested, 0.16% active;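 active means inhibition above about 35% when tested at 20 µM, limit read from the data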;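 further: plate controls were DMSO wells with enzyme for no effect and DMSO wells lacking enzyme for full effect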
# Target sequence (Q2TB90 whole entry, looked up): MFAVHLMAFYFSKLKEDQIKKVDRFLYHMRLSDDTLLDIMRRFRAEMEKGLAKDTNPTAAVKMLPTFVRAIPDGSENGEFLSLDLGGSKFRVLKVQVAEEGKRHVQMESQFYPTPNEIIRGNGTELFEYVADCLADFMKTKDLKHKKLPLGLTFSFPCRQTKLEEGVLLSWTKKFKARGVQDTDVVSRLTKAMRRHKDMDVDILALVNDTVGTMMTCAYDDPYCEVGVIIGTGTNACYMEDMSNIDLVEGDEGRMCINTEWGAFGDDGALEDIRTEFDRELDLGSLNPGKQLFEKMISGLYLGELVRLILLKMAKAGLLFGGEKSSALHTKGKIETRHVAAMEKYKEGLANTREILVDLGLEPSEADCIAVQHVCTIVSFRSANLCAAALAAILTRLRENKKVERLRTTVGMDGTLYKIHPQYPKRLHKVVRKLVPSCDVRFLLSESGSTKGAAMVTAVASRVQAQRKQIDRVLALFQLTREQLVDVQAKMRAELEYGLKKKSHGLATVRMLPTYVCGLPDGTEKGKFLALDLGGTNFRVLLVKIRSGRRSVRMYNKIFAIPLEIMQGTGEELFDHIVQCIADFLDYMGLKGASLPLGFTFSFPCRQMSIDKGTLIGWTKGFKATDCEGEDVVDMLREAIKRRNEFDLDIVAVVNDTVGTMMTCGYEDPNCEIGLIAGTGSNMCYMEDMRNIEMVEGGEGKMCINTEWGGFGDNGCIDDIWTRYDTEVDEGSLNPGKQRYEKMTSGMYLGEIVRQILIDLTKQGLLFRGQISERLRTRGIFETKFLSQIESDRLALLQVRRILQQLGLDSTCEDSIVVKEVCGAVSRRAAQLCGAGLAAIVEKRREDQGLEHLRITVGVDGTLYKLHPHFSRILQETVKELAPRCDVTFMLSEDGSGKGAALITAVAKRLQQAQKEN
#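 Incubation: 90 min at room temperature in dark / Material: recombinant HKDC1 (HK5) hexokinase enzyme, produced in-house / Quantity: enzyme 5 µg/mL final / Compound: one dose of 20 µM, 1% DMSO / Reagent: glucose and ATP substrates / Buffer or medium: Tris pH 8.0 buffer with MgCl2, Tween-20, BSA, BME / Technique: resorufin fluorescence at 613 nm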
# PfGluPho inh: PfG6PD enzyme inhibitors, primary screen, biochemical, fluorescence intensity, uHTS | inhibition, % at 20 µM | PfGluPho enzyme, NADPH resazurin-diaphorase fluorescence | 350,000 tested, 0.78% active | glucose-6-phosphate dehydrogenase-6-phosphogluconolactonase (Plasmodium falciparum 3D7);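 active means inhibition reaching at least a set limit at 20 µM in the primary screen, cut at about 59% in these data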;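 further: 0% = DMSO wells with substrate and 100% = DMSO wells lacking glucose-6-phosphate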
# Tb hexokinase: Trypanosoma brucei hexokinase 1 inhibitors, primary screen, biochemical, G6PDH-coupled NADH absorbance, MLSCN library. 220,000 tested, 0.11% active. recombinant TbHK1, G6PDH-coupled NADH A340. hexokinase 1 [Trypanosoma brucei]. AID 1430, 2008. inhibition, % at 10 µM;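 active means inhibition of 50% or more in the single-dose primary screen; inactive means inhibition below 50%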
# G6PDH CS: L. mesenteroides G6PDH inhibitors, counter-screen for G6PDH-coupled screening assays, biochemical, Leuconostoc mesenteroides enzyme; inhibition, % at 5 µM; 200,000 tested, 0.12% active; glucose-6-phosphate dehydrogenase [Leuconostoc mesenteroides]; Purified L. mesenteroides G6PDH, diaphorase/resazurin coupled fluorescence, 45 min; in the data active means inhibition above about 50%
# Diaph inh CS: diaphorase inhibitors and chemical oxidizers, primary screen, counter-screen for diaphorase-coupled primary assays, biochemical, uHTS, resorufin fluorescence. 190,000 tested, 0.69% active. inhibition, % at 20 µM. diaphorase resazurin-to-resorufin fluorescence, NADH, 16 min; bacterial (C. kluyveri) enzyme, not human;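 active means primary screen inhibition at 20 µM above a set limit, cut at about 50% in these data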;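 further: plate controls were DMSO with full reaction for no effect and wells lacking NADH for full effect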
#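 System: Bacterial diaphorase enzyme (C. kluyveri) | Incubation: 16-min room-temperature incubation before reading | Benchmarks: No-NADH positive control and DMSO neutral control | Measured by: Resorufin fluorescence 544/590 nm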
# PfG6PD confirm: PfG6PD inhibitors, hit retest, confirmation, biochemical, fluorescence intensity, single concentration. inhibition, % at 20 µM. AID 504753, 2011. shares compounds with PfGluPho inh. recombinant PfGluPho, NADPH-diaphorase-resazurin fluorescence. 2,400 tested, 34% active;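 active means inhibition of at least 50% at 20 µM in any single replicate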;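 further: 0% = DMSO with substrate and 100% = DMSO lacking glucose-6-phosphate substrate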
# Diaph ctr 10uM: diaphorase inhibitors and chemical oxidizers, confirmation, counter-screen for P. falciparum G6PD inhibitor project, biochemical, fluorescence intensity, 10 µM NADPH; AID 504862, 2011; inhibition, % at 20 µM; 820 tested, 39% active; shares compounds with PfGluPho inh; diaphorase-coupled resazurin reduction, NADPH 10 uM;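 active means average inhibition reaching 50% or more with the compound at 20 µM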;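 further: resorufin red fluorescence formed as diaphorase reduces resazurin using NADPH; 0% = DMSO with enzyme and 100% = DMSO without enzyme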
# Diaphorase 30uM: diaphorase inhibitors and chemical oxidizers, confirmation, counter-screen for P. falciparum G6PD inhibitor project, biochemical, fluorescence intensity, 30 µM NADPH | shares compounds with PfGluPho inh | Diaphorase/resazurin coupled assay, resorufin fluorescence | inhibition, % at 20 µM | 820 tested, 29% active;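 active means inhibition averaging 50% or more, tested at 20 µM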;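 further: 0% = DMSO with enzyme and 100% = DMSO wells lacking diaphorase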
# An asterisk follows results filed as active; nt = not tested or not shown.
SMILES,HKDC1 inh,PfGluPho inh,Tb hexokinase,G6PDH CS,Diaph inh CS,PfG6PD confirm,Diaph ctr 10uM,Diaphorase 30uM
O=C(CN1CCN(c2ccc(O)cc2)CC1)Nc1ccc2c(c1)OCCO2,3,71*,3,2,38,21,nt,nt
O=C(N/N=C/c1ccccc1OC(=O)c1ccc2c(c1)OCO2)c1cccc(F)c1,6,-21,-1,-2,2,nt,nt,nt
O=C(Nc1ccc(Br)cc1)c1cc2ccccn2n1,-5,71*,1,nt,nt,29,nt,nt
O=C(C1=C[C@@H](c2ccc(C(F)(F)F)cc2)C[C@@H](OCc2ccc(CO)cc2)O1)N1CCOCC1,0,16,-12,10,26,nt,nt,nt
O=C(Cn1sc2ccccc2c1=O)Nc1ccc(Br)cc1,nt,123*,nt,nt,nt,91*,-8,5
Cc1c(CBr)[n+](=O)c2c(n1[O-])C(Br)CCC2Br (centres undefined),2,39,-9,nt,nt,nt,nt,nt
COc1ccc2c(C)cc(Sc3nnnn3-c3ccccc3)nc2c1,2,60*,-8,-8,14,6,nt,nt
CC(=O)OCC(=O)[C@@]1(O)CC[C@H]2[C@@H]3C[C@H](C)C4=CC(=O)C=C[C@]4(C)[C@H]3[C@@H](O)C[C@@]21C,-9,0,nt,nt,nt,nt,nt,nt
Cc1ccc(NC(=O)c2cc(C)n(-c3cccc(C)c3)c2C)cc1,-8,82*,1,-12,20,32,nt,nt
O=S(=O)(c1ccccc1)c1cc(O)ccc1O,19,16,-11,15,20,nt,nt,nt
Cc1ccc2[nH]c(C(=O)N3CCCCC3)cc2c1,2,-5,nt,nt,nt,nt,nt,nt
CSC(=S)NN=C(C)c1cccc(C)n1,-37,95*,nt,nt,nt,30,nt,nt
Cc1ccc2nc(-c3cccc(N)c3)[nH]c2c1,5,62*,-8,6,2,29,nt,nt
Brc1ccc(C2C3=C(Nc4ncnn42)c2ccccc2OC3c2ccncc2)cc1 (centres undefined),10,83*,-9,6,16,54*,52*,57*
Cc1cc(NC(=O)CN2CCN(c3ccc(O)cc3)CC2)no1,-1,68*,2,11,31,36,nt,nt
C[C@@H]1CN([C@H](C)CO)C(=O)c2cc(C3=CCCCC3)cnc2O[C@@H]1CN(C)Cc1ccccc1C(=O)O,nt,-11,nt,nt,nt,nt,nt,nt
Cc1ccc(NC(=O)c2ccccc2OCC(=O)c2ccc(F)cc2)cc1,-7,-2,11,-2,7,nt,nt,nt
O=C(Cn1nc(-c2ccccc2)c2ccccc2c1=O)Nc1ccc(F)cc1,-6,-6,-12,nt,nt,nt,nt,nt
Cc1cc(=O)[nH]c(N/N=C/c2c(C)nn(-c3ccccc3)c2Cl)n1,3,86*,-28,nt,nt,78*,-14,-11
COc1cccc2c1nc(C)c1cc(C)oc12,-3,-17,0,0,8,nt,nt,nt
NC(=O)CN1C(=O)/C(=c2\sc3nc(=O)c(Cc4ccccc4)nn3c2=O)c2ccccc21,-4,63*,-41,nt,nt,-8,nt,nt
CNc1nc(C)cc(C)c1S(=O)(=O)c1ccc(C)cc1,0,7,-15,3,18,nt,nt,nt
CCn1c(N)c(C(=O)NC)sc1=S,-24,80*,-2,3,7,50*,-27,-20
CN(Cc1ccccc1)C(=O)COC(=O)c1c[nH]c2ccccc12,nt,-4,nt,nt,nt,nt,nt,nt
COc1ccccc1S(=O)(=O)n1cc(Cc2ccccc2)c(N)n1,-2,76*,9,8,13,7,nt,nt
SMILES,HKDC1 inh,PfGluPho inh,Tb hexokinase,G6PDH CS,Diaph inh CS,PfG6PD confirm,Diaph ctr 10uM,Diaphorase 30uM
COc1ccc(NC(=O)Cc2c[nH]c3ccccc23)cc1S(=O)(=O)N1CCOCC1,-2,13,-1,2,8,nt,nt,nt
O=[N+]([O-])c1cccc(SSc2cccc([N+](=O)[O-])c2)c1,1,115*,nt,nt,nt,52*,-8,-6
O=[N+]([O-])c1ccc2c(c1)-c1ccccc1C2O (centres undefined),nt,114*,nt,nt,nt,97*,37,19
Cc1cc(C)c2c(=O)n(CC(=O)Nc3cccc(F)c3)sc2n1,-7,110*,21,nt,nt,94*,-3,0
Nc1cc2nc3ccccc3oc-2cc1=O,26,74*,-4,nt,nt,19,nt,nt
Cc1c(Cl)cccc1NC(=O)CNC(=O)Cc1c[nH]c2ccccc12,3,-3,nt,nt,nt,nt,nt,nt
CC(=O)Cc1cc(O)c2ccccc2c1OC(=O)c1ccccc1,2,66*,-6,34,28,6,nt,nt
COC(=O)CCCC1=CC2=CC(=O)C(C)(OC(=O)c3cccs3)C(=O)C2=CN1C1CC1 (centres undefined),15,62*,-31,nt,nt,6,nt,nt
Cc1nn(-c2ccccn2)c2c1C(=O)C(Br)CC2 (centres undefined),11,90*,2,33,82*,-1,nt,nt
COC(=O)c1sc(NC(=O)c2cc(-c3ccccc3)nc3ccccc23)c(C#N)c1C,-4,65*,-1,-8,12,43,nt,nt
O=C(NCCc1ccccc1)c1ccc2nc(-c3ccco3)c(-c3ccco3)nc2c1,22,60*,-9,25,49,30,nt,nt
COc1ccc(C(=O)Nc2nnc(C(F)(F)F)s2)cc1,0,118*,-2,2,16,96*,89*,62*
CCc1cc(-c2[nH]ncc2-c2ccc([N+](=O)[O-])cc2)c(O)cc1OC,2,26,nt,nt,nt,nt,nt,nt
CCOC(=O)c1c(NC(=O)C2C3CCC(O3)C2C(=O)O)sc2c1CCCC2 (centres undefined),-3,-23,-8,2,3,nt,nt,nt
COc1ccc(/C=C/c2nc3ccccc3n2Cc2ccc(OC)c(OC)c2)cc1,4,66*,-30,-4,8,49*,43,30
Cc1ccccc1NC(=O)C12CC3CCC1(C)C3(C)CO2 (centres undefined),-10,8,-2,9,0,nt,nt,nt
COc1cc(NCCCn2cnc(C(=O)Nc3ccc(C)c(C)c3)n2)cc(OC)c1OC,8,73*,nt,nt,nt,61*,-17,-16
CCC1CCc2c(sc(NC(=O)c3cnccn3)c2C(N)=O)C1 (centres undefined),-8,69*,nt,nt,nt,33,nt,nt
COc1ccc2cc(C(C)C(=O)Nc3cccc(S(=O)(=O)N(C)C)c3)ccc2c1 (centres undefined),0,24,nt,nt,nt,nt,nt,nt
Cc1nnc(SCC(=O)c2cc(C)n(-c3ccc4c(c3)OCO4)c2C)s1,5,98*,-9,4,28,69*,56*,42

# Source: PubChem BioAssay (several laboratories)
